ChEMBL document CHEMBL4346672, “Antimicrobial and KPC/AmpC inhibitory activity of functionalized benzosiloxaboroles” (Eur J Med Chem, 2019)
Active and inactive are the calls of the source. The calls are words filed in the database; no cut-off is given here.

Tests used:
Klebsiella pneumoniae [1] = assay: Inhibition of beta lactamase KPC-3 in Klebsiella pneumoniae 81 assessed as potentiation of ceftazidime-induced antibacterial activity by measuring ceftazidime MIC at 16 mg/L incubated for 18 hrs by broth dilution method (reference value: >[…] mg/L)
Pseudomonas aeruginosa [2] = assay: Inhibition of beta lactamase AmpC in Pseudomonas aeruginosa 700 assessed as potentiation of ceftazidime-induced antibacterial activity by measuring ceftazidime MIC at 16 mg/L incubated for 18 hrs by broth dilution method (reference value: >[…] mg/L)
Acinetobacter baumannii [3] = assay: Inhibition of beta lactamase OXA-24 in Acinetobacter baumannii 181 assessed as potentiation of meropenem-induced antibacterial activity by measuring meropenem MIC at 16 mg/L incubated for 18 hrs by broth dilution method (reference value: […] mg/L)
Klebsiella pneumoniae [4] = assay: Inhibition of beta lactamase KPC-2 in Klebsiella pneumoniae 75 assessed as potentiation of ceftazidime-induced antibacterial activity by measuring ceftazidime MIC at 16 mg/L incubated for 18 hrs by broth dilution method (reference value: […] mg/L)
[5] = system: Klebsiella pneumoniae 700603; assay: Inhibition of extended-spectrum beta lactamase in Klebsiella pneumoniae ATCC 700603 assessed as potentiation of cefotaxime-induced antibacterial activity by measuring diameter of zone inhibition at 0.3 mg incubated for 18 hrs in presence of 10 ug cefotaxime by CLSI disc diffusion method (Rvb=19 mm)
Outline: (§1)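 EUCAST ESBL combination disc test on Mueller-Hinton agar. Zones were compared between a ceftazidime or cefotaxime disc alone and the same disc plus agent at 0.3 mg per disc. Clavulanic acid discs at 0.01 mg per disc served as reference. Plates were incubated at 35 °C for 18 h. A difference of at least 5 mm was counted as inhibition.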

Escherichia coli [6] = assay: Inhibition of beta lactamase CMY-2 in Escherichia coli 77 assessed as potentiation of ceftazidime-induced antibacterial activity by measuring diameter of zone inhibition at 0.3 mg incubated for 18 hrs in presence of 30 ug ceftazidime by CLSI disc diffusion method (Rvb=13 mm)
Outline: (§2)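 AmpC combination disc test on Mueller-Hinton agar, following EUCAST guidance and Yagi et al. Inhibition zones were compared between a CAZ-30 disc and a ceftazidime disc plus agent or PBA, each at 0.3 mg per disc. Plates were incubated at 35 °C for 18 h. A zone difference of at least 5 mm was counted as inhibition.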

Pseudomonas aeruginosa [7] = assay: Inhibition of beta lactamase OXA-15 in Pseudomonas aeruginosa 852 assessed as potentiation of ceftazidime-induced antibacterial activity by measuring ceftazidime MIC at 16 mg/L incubated for 18 hrs by broth dilution method (reference value: >[…] mg/L)
[8] = system: Klebsiella pneumoniae 700603; assay: Inhibition of extended-spectrum beta lactamase in Klebsiella pneumoniae ATCC 700603 assessed as potentiation of ceftazidime-induced antibacterial activity by measuring diameter of zone inhibition at 0.3 mg incubated for 18 hrs in presence of 10 ug ceftazidime by CLSI disc diffusion method (Rvb=13 mm); outline: as §1
Klebsiella pneumoniae [9] = assay: Inhibition of beta lactamase SHV-12 in Klebsiella pneumoniae ATCC 700603 assessed as potentiation of ceftazidime-induced antibacterial activity by measuring ceftazidime MIC at 16 mg/L incubated for 18 hrs by broth dilution method (reference value: […] mg/L)
Klebsiella pneumoniae [10] = assay: Inhibition of beta lactamase CMY-2 in Klebsiella pneumoniae 78 assessed as potentiation of ceftazidime-induced antibacterial activity by measuring ceftazidime MIC at 16 mg/L incubated for 18 hrs by broth dilution method (reference value: >[…] mg/L)
Klebsiella pneumoniae [11] = assay: Inhibition of beta lactamase KPC-3 in Klebsiella pneumoniae 83 assessed as potentiation of ceftazidime-induced antibacterial activity by measuring ceftazidime MIC at 16 mg/L incubated for 18 hrs by broth dilution method (reference value: >[…] mg/L)
[12] = system: Klebsiella pneumoniae ATCC BAA-1705; assay: Inhibition of beta lactamase KPC in Klebsiella pneumoniae ATCC BAA 1705 assessed as potentiation of meropenem-induced antibacterial activity by measuring diameter of zone inhibition at 0.3 mg incubated for 18 hrs in presence of 10 ug meropenem by CLSI disc diffusion method (Rvb=[…] mm)
Klebsiella pneumoniae [13] = assay: Inhibition of beta lactamase KPC-2 in Klebsiella pneumoniae 75 assessed as potentiation of meropenem-induced antibacterial activity by measuring meropenem MIC at 16 mg/L incubated for 18 hrs by broth dilution method (reference value: […] mg/L)
Klebsiella pneumoniae [14] = assay: Inhibition of beta lactamase KPC-3 in Klebsiella pneumoniae 81 assessed as potentiation of meropenem-induced antibacterial activity by measuring meropenem MIC at 16 mg/L incubated for 18 hrs by broth dilution method (reference value: […] mg/L)
[15] = system: Klebsiella pneumoniae ATCC BAA-1705; assay: Inhibition of beta lactamase KPC-2 in Klebsiella pneumoniae ATCC BAA 1705 assessed as potentiation of meropenem-induced antibacterial activity by measuring meropenem MIC at 16 mg/L incubated for 18 hrs by broth dilution method (reference value: […] mg/L)
Pseudomonas aeruginosa [16] = assay: Inhibition of beta lactamase VIM in Pseudomonas aeruginosa 698 assessed as potentiation of ceftazidime-induced antibacterial activity by measuring ceftazidime MIC at 16 mg/L incubated for 18 hrs by broth dilution method (reference value: […] mg/L)
Escherichia coli [17] = assay: Inhibition of beta lactamase KPC-3 in Escherichia coli 82 TR assessed as potentiation of ceftazidime-induced antibacterial activity by measuring ceftazidime MIC at 16 mg/L incubated for 18 hrs by broth dilution method (reference value: […] mg/L)
[18] = system: Klebsiella pneumoniae ATCC BAA-1705; assay: Inhibition of beta lactamase KPC-2 in Klebsiella pneumoniae ATCC BAA 1705 assessed as potentiation of ceftazidime-induced antibacterial activity by measuring ceftazidime MIC at 16 mg/L incubated for 18 hrs by broth dilution method
Escherichia coli [19] = assay: Inhibition of beta lactamase KPC-3 in Escherichia coli 82 TR assessed as potentiation of meropenem-induced antibacterial activity by measuring meropenem MIC at 16 mg/L incubated for 18 hrs by broth dilution method (reference value: 2 mg/L)
Klebsiella pneumoniae [20] = assay: Inhibition of beta lactamase KPC-3 in Klebsiella pneumoniae 83 assessed as potentiation of meropenem-induced antibacterial activity by measuring meropenem MIC at 16 mg/L incubated for 18 hrs by broth dilution method (reference value: […] mg/L)
[21] = target: Class A carbapenemase KPC-2 (Escherichia coli) (UniProt A8DS27); assay: Inhibition of beta lactamase KPC-2 in Escherichia coli 76 assessed as potentiation of ceftazidime-induced antibacterial activity by measuring ceftazidime MIC at 16 mg/L incubated for 18 hrs by broth dilution method (reference value: >[…] mg/L)
[22] = target: Class A carbapenemase KPC-2 (Escherichia coli) (UniProt A8DS27); assay: Inhibition of beta lactamase KPC-2 in Escherichia coli 76 assessed as potentiation of meropenem-induced antibacterial activity by measuring meropenem MIC at 16 mg/L incubated for 18 hrs by broth dilution method (reference value: >[…] mg/L)
Acinetobacter baumannii [23] = assay: Inhibition of beta lactamase OXA-24 in Acinetobacter baumannii 181 assessed as potentiation of ceftazidime-induced antibacterial activity by measuring ceftazidime MIC at 16 mg/L incubated for 18 hrs by broth dilution method (reference value: >[…] mg/L)
Escherichia coli [24] = assay: Inhibition of beta lactamase CMY-2 in Escherichia coli 77 assessed as potentiation of ceftazidime-induced antibacterial activity by measuring ceftazidime MIC at 16 mg/L incubated for 18 hrs by broth dilution method (reference value: […] mg/L)
Pseudomonas aeruginosa [25] = assay: Inhibition of beta lactamase AmpC in Pseudomonas aeruginosa MUW 700 assessed as potentiation of ceftazidime-induced antibacterial activity by measuring diameter of zone inhibition at 0.3 mg incubated for 18 hrs in presence of 30 ug ceftazidime by CLSI disc diffusion method (Rvb=11 mm); outline: as §2
Enterobacter cloacae = assay: Antibacterial activity against Enterobacter cloacae DSM 6234 assessed as diameter of zone inhibition measured after 18 hrs by CLSI disc diffusion method; format: functional
Outline: (§3)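 Disc diffusion on Mueller-Hinton II agar. Compounds dissolved in DMSO. Strains stored at -80 °C and subcultured twice on tryptic soy agar before testing. Inhibition zones read after 35 °C, 18 h.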

Serratia marcescens = settings: ATCC 13880
Proteus mirabilis = assay: Antibacterial activity against Proteus mirabilis ATCC 12453 assessed as diameter of zone inhibition measured after 18 hrs by CLSI disc diffusion method; format: functional; outline: as §3
Saccharomyces cerevisiae = assay: Antifungal activity against Saccharomyces cerevisiae ATCC 9763 diameter of zone inhibition incubated for 24 hrs by CLSI disc diffusion method; format: functional
Outline: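 Disc-diffusion run on Mueller-Hinton II agar with 2% glucose and 0.5 mg/L methylene blue, using compounds in DMSO. Yeast was precultured on Sabouraud dextrose agar (24–48 h, 30 °C). Zones read after 24 h at 35 °C.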

Candida albicans = assay: Antifungal activity against Candida albicans ATCC 90028 assessed as diameter of zone inhibition incubated for 24 hrs by CLSI disc diffusion method; format: functional
Outline: (§4)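 Yeast disc diffusion on Mueller-Hinton agar supplemented with 2% glucose and 0.5 mg/L methylene blue. Compounds in DMSO. Yeasts subcultured on Sabouraud dextrose agar before testing. Zones read after 35 °C, 24 h.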

Escherichia coli [26] = assay: Antibacterial activity against Escherichia coli ATCC 25922 assessed as diameter of zone inhibition measured after 18 hrs by CLSI disc diffusion method; format: functional; outline: as §3
[27] = system: Stenotrophomonas maltophilia; assay: Antibacterial activity against Stenotrophomonas maltophilia ATCC 13637 assessed as diameter of zone inhibition measured after 18 hrs by CLSI disc diffusion method; format: functional; outline: as §3
Pseudomonas aeruginosa [28] = assay: Antibacterial activity against Pseudomonas aeruginosa ATCC 27853 assessed as diameter of zone inhibition measured after 18 hrs by CLSI disc diffusion method; format: functional, organism-based; outline: as §3
Acinetobacter baumannii [29] = assay: Antibacterial activity against Acinetobacter baumannii ATCC 19606 assessed as diameter of zone inhibition measured after 18 hrs by CLSI disc diffusion method; format: functional; outline: as §3
[30] = Dissociation constant, pKa2 of compound in 0.1 M NaOH by potentiometric analysis; format: physicochemical
Staphylococcus aureus = assay: Antibacterial activity against Staphylococcus aureus ATCC 6538P assessed as diameter of zone inhibition measured after 18 hrs by CLSI disc diffusion method; format: functional; outline: as §3
[31] = system: Bordetella bronchiseptica; assay: Antibacterial activity against Bordetella bronchiseptica ATCC 4617 assessed as diameter of zone inhibition measured after 18 hrs by CLSI disc diffusion method; format: functional; outline: as §3
Candida tropicalis = assay: Antifungal activity against Candida tropicalis IBA 171 assessed as diameter of zone inhibition incubated for 24 hrs by CLSI disc diffusion method; format: functional; outline: as §4
[32] = system: Staphylococcus epidermidis; assay: Antibacterial activity against Staphylococcus epidermidis ATCC 12228 assessed as diameter of zone inhibition measured after 18 hrs by CLSI disc diffusion method; format: functional; outline: as §3
Pichia kudriavzevii = assay: Antifungal activity against Candida krusei ATCC 6258 assessed as diameter of zone inhibition incubated for 24 hrs by CLSI disc diffusion method; format: functional; outline: as §4
Burkholderia cepacia = assay: Antibacterial activity against Burkholderia cepacia ATCC 25416 assessed as diameter of zone inhibition measured after 18 hrs by CLSI disc diffusion method; format: functional; outline: as §3
Enterococcus faecium = assay: Antibacterial activity against Enterococcus faecium ATCC 6057 assessed as diameter of zone inhibition measured after 18 hrs by CLSI disc diffusion method; format: functional; outline: as §3
Candida parapsilosis = assay: Antifungal activity against Candida parapsilosis ATCC 22019 assessed as diameter of zone inhibition incubated for 24 hrs by CLSI disc diffusion method; format: functional; outline: as §4
[33] = Dissociation constant, pKa1 of compound in 0.1 M NaOH by potentiometric analysis; format: physicochemical
[34] = system: Meyerozyma guilliermondii; assay: Antifungal activity against Candida guilliermondii IBA 155 assessed as diameter of zone inhibition incubated for 24 hrs by CLSI disc diffusion method; format: functional; outline: as §4
Bacillus subtilis = assay: Antibacterial activity against Bacillus subtilis ATCC 6633 assessed as diameter of zone inhibition measured after 18 hrs by CLSI disc diffusion method; format: functional; outline: as §3
Klebsiella pneumoniae [35] = settings: ATCC 13883
Enterococcus faecalis = assay: Antibacterial activity against Enterococcus faecalis ATCC 29212 assessed as diameter of zone inhibition measured after 18 hrs by CLSI disc diffusion method; format: functional; outline: as §3

## OB(O)c1ccccc1
Klebsiella pneumoniae [1]
  MIC: 16 µg/mL
Pseudomonas aeruginosa [2]
  MIC: 8 µg/mL
Acinetobacter baumannii [3]
  MIC: > 64 µg/mL
Klebsiella pneumoniae [4]
  MIC: 16 µg/mL
[5]
  inhibition zone (IZ): 19 mm
Escherichia coli [6]
  inhibition zone (IZ): 24 mm
Pseudomonas aeruginosa [7]
  MIC: > 64 µg/mL
[8]
  inhibition zone (IZ): 14 mm
Klebsiella pneumoniae [9]
  MIC: 64 µg/mL
Klebsiella pneumoniae [10]
  MIC: 32 µg/mL
Klebsiella pneumoniae [11]
  MIC: 16 µg/mL
[12]
  inhibition zone (IZ): 22 mm
Klebsiella pneumoniae [13]
  MIC: 16 µg/mL
Klebsiella pneumoniae [14]
  MIC: 2 µg/mL
[15]
  MIC: 16 µg/mL
Pseudomonas aeruginosa [16]
  MIC: 64 µg/mL
Escherichia coli [17]
  MIC: 8 µg/mL
[18]
  MIC: 32 µg/mL
Escherichia coli [19]
  MIC: 0.25 µg/mL
Klebsiella pneumoniae [20]
  MIC: 8 µg/mL
[21]
  MIC: > 64 µg/mL
[22]
  MIC: 32 µg/mL
Acinetobacter baumannii [23]
  MIC: > 64 µg/mL
Escherichia coli [24]
  MIC: 8 µg/mL
Pseudomonas aeruginosa [25]
  inhibition zone (IZ): 22 mm

## C[Si]1(C)OB(O)c2cc3c(c(F)c21)[Si](C)(C)OB3O
Enterobacter cloacae
  diameter of the inhibition zone (DIZ): inactive
Serratia marcescens
  DIZ: inactive
Proteus mirabilis
  diameter of the inhibition zone (DIZ): inactive
Saccharomyces cerevisiae
  diameter of the inhibition zone (DIZ): inactive
Candida albicans
  diameter of the inhibition zone (DIZ): 11 mm
Escherichia coli [26]
  diameter of the inhibition zone (DIZ): inactive
[27]
  diameter of the inhibition zone (DIZ): inactive
Pseudomonas aeruginosa [28]
  diameter of the inhibition zone (DIZ): inactive
Acinetobacter baumannii [29]
  diameter of the inhibition zone (DIZ): inactive
[30]
  pKa: 8.6
Staphylococcus aureus
  diameter of the inhibition zone (DIZ): 22 mm
[31]
  diameter of the inhibition zone (DIZ): inactive
Candida tropicalis
  diameter of the inhibition zone (DIZ): inactive
[32]
  diameter of the inhibition zone (DIZ): 34 mm
Pichia kudriavzevii
  diameter of the inhibition zone (DIZ): inactive
Burkholderia cepacia
  diameter of the inhibition zone (DIZ): inactive
Enterococcus faecium
  diameter of the inhibition zone (DIZ): 16 mm
Candida parapsilosis
  diameter of the inhibition zone (DIZ): inactive
[33]
  pKa: 5.9
[34]
  diameter of the inhibition zone (DIZ): inactive
Bacillus subtilis
  diameter of the inhibition zone (DIZ): 27 mm
Klebsiella pneumoniae [35]
  DIZ: inactive
Enterococcus faecalis
  diameter of the inhibition zone (DIZ): 15 mm
